In ChEMBL document CHEMBL3997782, “Methoxylated 2'-hydroxychalcones as antiparasitic hit compounds” (Eur J Med Chem, 2017):

Columns and labels:
[1] = test system: Trypanosoma brucei brucei; experiment: Anti-parasitic activity against bloodstream form of Trypanosoma brucei brucei Lister 427 at 10 uM after 72 hrs by resazurin-based assay relative to control; format: functional; details: Lister 427, 72 h
Outline: (§1)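 Bloodstream-form T. brucei, modified resazurin-based viability assay. EC50 is the arithmetic mean of at least two independent determinations, each run in triplicate.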

[2] = Cytotoxicity against human THP1 cells by MTT assay; format: cell-based; details: THP-1 cells
Outline: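 THP-1 cells differentiated to macrophages with PMA, viability read by colorimetric MTT. CC50 and NOAEL are the arithmetic mean of at least two independent determinations, each run in triplicate.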

Trypanosoma cruzi [3] = experiment: Anti-parasitic activity against Trypanosoma cruzi Y promastigotes infected in HG39 cells at 10 uM by qPCR analysis relative to control; format: functional, cell-based; details: in the assay text read “trypomastigotes” for “promastigotes”
Outline: (§2)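 Confluent HG39 cells (3 x 10^6 per well) infected at a 1:1 ratio with blood-derived T. cruzi Y strain trypomastigotes. Growth inhibition was read as parasite gDNA by TaqMan probe-based quantitative real-time PCR.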

[4] = Cytotoxicity against human A549 cells assessed as cell growth at 10 uM by Cell titer-Glo assay relative to control; format: cell-based; details: read-out: Activity
Outline: (§3)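 A549 and WI-38 cells grown in DMEM with 10% v/v FCS, streptomycin 100 µg/ml and penicillin G 100 U/ml. Cell number read as cellular ATP by CellTiter-Glo luminescence. Growth 60–100% scored non-cytotoxic, 0–60% cytostatic, below 0 cytotoxic.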

[5] = Cytotoxicity against human […] cells assessed as cell growth at 10 uM by Cell titer-Glo assay relative to control; format: cell-based; details: WI-38 cells, read-out: Activity; outline: as §3
786-0 = experiment: Mitochondrial toxicity in human 786-O cells at 10 uM by mitotracker red chloromethyl-Xrosamine staining based-uptake method relative to control; format: cell-based; details: 786-0, 10 µM
Outline: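 786-O renal carcinoma cells kept in RPMI-1640 with 2 mM glutamine, 10% v/v FCS, streptomycin 100 µg/ml and penicillin G 100 U/ml. Mitochondrial toxicity monitored by MitoTracker Red CMXRos uptake with high-content imaging.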

Aurora kinase B = Aurora kinase B (Homo sapiens, UniProt Q96GD4); experiment: Inhibition of N-terminal-GST-tagged recombinant full length human Aurora B expressed in baculovirus infected Sf9 cells at 10 uM using native Swine Myelin Basic Protein as substrate measured after 60 mins by ADP-Glo assay relative to control; details: probe native Swine Myelin Basic Protein
Outline: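 Aurora B kinase activity measured by ADP-Glo, which detects ADP formed through a coupled luciferase luminescence read-out.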

hERG (KCNH2) = hERG (KCNH2) (Homo sapiens, UniProt Q12809); experiment: Inhibition of human ERG at 10 uM by Tracer Red dye based fluorescence polarization assay relative to control; details: probe Tracer Red dye
CYP1A2 = biological target: T1, CYP1A2 (Homo sapiens, UniProt P05177); experiment: Inhibition of human CYP1A2 expressed in baculovirus-infected insect cells at 10 uM using Luciferin-1A2 as substrate in presence of NADPH by P450-Glo luminescence assay relative to control; format: ADME; details: probe Luciferin-1A2
T1 sequence (P05177 whole entry): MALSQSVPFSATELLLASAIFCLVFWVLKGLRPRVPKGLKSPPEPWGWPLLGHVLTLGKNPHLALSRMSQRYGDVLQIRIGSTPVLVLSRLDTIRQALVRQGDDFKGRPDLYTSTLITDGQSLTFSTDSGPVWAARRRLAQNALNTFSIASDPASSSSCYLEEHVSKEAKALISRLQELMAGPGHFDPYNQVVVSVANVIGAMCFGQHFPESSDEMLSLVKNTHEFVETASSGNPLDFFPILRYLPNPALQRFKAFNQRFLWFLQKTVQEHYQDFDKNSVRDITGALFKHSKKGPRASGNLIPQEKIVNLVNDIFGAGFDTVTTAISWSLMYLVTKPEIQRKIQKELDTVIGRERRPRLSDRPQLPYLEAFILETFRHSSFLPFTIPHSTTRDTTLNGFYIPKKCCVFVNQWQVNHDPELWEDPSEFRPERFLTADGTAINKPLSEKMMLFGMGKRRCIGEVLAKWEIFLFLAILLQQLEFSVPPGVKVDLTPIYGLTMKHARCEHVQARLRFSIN
Outline: (§4)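 CYP enzymes as microsomal preparations from baculovirus-infected insect cells, run on the P450-Glo luminogenic substrate platform. A fall in light output indicates inhibition.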

CYP2C9 = CYP2C9 (Homo sapiens, UniProt P11712); experiment: Inhibition of human CYP2C9 expressed in baculovirus-infected insect cells at 10 uM using Luciferin-H as substrate in presence of NADPH by P450-Glo luminescence assay relative to control; details: probe Luciferin-H
CYP2C19 = CYP2C19 (Homo sapiens, UniProt P33261); experiment: Inhibition of human CYP2C19 expressed in baculovirus-infected insect cells at 10 uM using Luciferin-H EGE as substrate in presence of NADPH by P450-Glo luminescence assay relative to control; format: ADME; details: probe Luciferin-H EGE; outline: as §4
CYP2D6 = CYP2D6 (Homo sapiens, UniProt P10635); experiment: Inhibition of human CYP2D6 expressed in baculovirus-infected insect cells at 10 uM using Luciferin-ME EGE as substrate in presence of NADPH by P450-Glo luminescence assay relative to control; format: ADME; details: probe Luciferin-ME EGE; outline: as §4
CYP3A4 = CYP3A4 (Homo sapiens, UniProt P08684); experiment: Inhibition of human CYP3A4 expressed in baculovirus-infected insect cells at 10 uM using Luciferin-PFBE as substrate in presence of NADPH by P450-Glo luminescence assay relative to control; format: ADME; details: probe Luciferin-PFBE
[6] = Lipophilicity, log P of the compound; format: physicochemical; details: octanol/water
[7] = test system: Trypanosoma brucei brucei; experiment: Anti-parasitic activity against bloodstream form of Trypanosoma brucei brucei Lister 427 after 72 hrs by resazurin-based assay; format: functional; details: Lister 427, 72 h; outline: as §1
[8] = Selectivity index, ratio of CC50 for human THP1 cells to EC50 for anti-parasitic activity against bloodstream form of Trypanosoma brucei brucei Lister 427; format: toxicity; details: THP-1 cells, read-out: Ratio CC50/EC50
Outline: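 SI = CC50 in PMA-differentiated THP-1 macrophages (MTT) divided by the antiparasitic EC50.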

Leishmania infantum = experiment: Anti-parasitic activity against Leishmania infantum amastigotes infected in human THP1 cells at 50 uM after 5 days by Giemsa staining based assay relative to control; format: functional, cell-based; details: THP-1, 120 h
Outline: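 Intracellular L. infantum amastigotes in host cells, imaged by high-content automated imaging. Host cell number, infected cells and parasites per infected cell were counted. Infection Ratio = infected cells / total cells.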

Trypanosoma cruzi [9] = experiment: Anti-parasitic activity against Trypanosoma cruzi Y promastigotes infected in HG39 cells by qPCR analysis; format: functional, cell-based; details: in the assay text read “trypomastigotes” for “promastigotes”; outline: as §2

CYP3A4, sequence (P08684 whole entry): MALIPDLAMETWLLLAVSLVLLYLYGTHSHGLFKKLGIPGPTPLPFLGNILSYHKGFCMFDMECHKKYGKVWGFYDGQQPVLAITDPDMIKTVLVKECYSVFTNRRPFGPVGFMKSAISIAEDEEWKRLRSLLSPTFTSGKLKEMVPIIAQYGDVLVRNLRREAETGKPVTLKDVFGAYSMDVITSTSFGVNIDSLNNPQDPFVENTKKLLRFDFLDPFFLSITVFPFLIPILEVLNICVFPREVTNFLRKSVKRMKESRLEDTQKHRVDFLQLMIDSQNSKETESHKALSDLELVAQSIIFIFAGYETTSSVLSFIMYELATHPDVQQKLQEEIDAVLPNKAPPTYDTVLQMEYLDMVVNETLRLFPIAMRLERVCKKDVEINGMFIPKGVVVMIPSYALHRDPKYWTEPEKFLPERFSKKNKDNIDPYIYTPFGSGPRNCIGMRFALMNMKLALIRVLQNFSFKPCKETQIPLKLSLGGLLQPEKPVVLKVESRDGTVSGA
CYP2C9, sequence (P11712 whole entry): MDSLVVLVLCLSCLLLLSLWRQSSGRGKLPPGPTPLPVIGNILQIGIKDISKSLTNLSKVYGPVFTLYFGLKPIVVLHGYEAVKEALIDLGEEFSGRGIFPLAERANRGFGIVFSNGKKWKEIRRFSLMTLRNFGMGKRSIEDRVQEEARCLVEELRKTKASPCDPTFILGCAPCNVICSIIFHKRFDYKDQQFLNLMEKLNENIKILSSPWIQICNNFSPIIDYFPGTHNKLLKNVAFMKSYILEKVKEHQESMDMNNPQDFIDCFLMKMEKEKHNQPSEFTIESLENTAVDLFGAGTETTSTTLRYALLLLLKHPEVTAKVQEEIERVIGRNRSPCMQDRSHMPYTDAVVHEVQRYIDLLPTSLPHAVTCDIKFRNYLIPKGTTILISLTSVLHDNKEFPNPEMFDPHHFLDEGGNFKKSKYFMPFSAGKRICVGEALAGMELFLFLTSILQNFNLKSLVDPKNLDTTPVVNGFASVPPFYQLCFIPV
CYP2D6, sequence (P10635 whole entry): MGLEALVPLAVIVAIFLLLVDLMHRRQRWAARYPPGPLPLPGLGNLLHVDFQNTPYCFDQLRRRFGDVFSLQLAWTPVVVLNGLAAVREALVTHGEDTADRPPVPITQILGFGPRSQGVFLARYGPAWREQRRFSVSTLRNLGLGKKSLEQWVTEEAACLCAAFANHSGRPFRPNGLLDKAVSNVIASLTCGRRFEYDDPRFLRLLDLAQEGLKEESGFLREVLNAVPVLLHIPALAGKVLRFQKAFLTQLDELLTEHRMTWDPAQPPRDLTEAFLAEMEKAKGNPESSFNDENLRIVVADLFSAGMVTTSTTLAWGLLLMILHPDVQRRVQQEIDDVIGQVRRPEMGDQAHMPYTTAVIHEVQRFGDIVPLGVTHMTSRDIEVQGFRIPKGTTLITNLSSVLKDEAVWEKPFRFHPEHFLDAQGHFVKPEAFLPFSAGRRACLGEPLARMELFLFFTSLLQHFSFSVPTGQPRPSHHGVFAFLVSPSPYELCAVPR
CYP2C19, sequence (P33261 whole entry): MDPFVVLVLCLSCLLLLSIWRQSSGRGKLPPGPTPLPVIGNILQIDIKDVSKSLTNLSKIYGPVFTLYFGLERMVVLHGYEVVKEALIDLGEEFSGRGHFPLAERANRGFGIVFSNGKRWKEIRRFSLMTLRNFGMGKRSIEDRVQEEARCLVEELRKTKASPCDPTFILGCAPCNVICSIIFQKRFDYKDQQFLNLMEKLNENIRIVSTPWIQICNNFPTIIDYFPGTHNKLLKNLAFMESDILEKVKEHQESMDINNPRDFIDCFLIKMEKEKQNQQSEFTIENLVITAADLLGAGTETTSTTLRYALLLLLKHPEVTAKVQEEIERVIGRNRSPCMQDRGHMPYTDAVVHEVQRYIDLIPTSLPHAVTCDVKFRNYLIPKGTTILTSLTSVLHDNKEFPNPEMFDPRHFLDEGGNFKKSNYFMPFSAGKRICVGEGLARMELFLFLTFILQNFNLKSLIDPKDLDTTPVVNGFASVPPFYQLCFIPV
Aurora kinase B, sequence (Q96GD4 whole entry): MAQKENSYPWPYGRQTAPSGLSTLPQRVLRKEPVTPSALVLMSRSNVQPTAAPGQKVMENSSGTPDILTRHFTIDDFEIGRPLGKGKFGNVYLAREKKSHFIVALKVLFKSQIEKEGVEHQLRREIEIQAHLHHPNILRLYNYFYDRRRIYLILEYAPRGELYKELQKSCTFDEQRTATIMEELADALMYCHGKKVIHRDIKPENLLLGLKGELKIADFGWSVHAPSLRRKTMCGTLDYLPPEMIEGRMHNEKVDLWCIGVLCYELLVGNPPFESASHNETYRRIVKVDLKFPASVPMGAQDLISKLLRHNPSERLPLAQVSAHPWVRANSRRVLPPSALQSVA
hERG (KCNH2), sequence (Q12809 whole entry): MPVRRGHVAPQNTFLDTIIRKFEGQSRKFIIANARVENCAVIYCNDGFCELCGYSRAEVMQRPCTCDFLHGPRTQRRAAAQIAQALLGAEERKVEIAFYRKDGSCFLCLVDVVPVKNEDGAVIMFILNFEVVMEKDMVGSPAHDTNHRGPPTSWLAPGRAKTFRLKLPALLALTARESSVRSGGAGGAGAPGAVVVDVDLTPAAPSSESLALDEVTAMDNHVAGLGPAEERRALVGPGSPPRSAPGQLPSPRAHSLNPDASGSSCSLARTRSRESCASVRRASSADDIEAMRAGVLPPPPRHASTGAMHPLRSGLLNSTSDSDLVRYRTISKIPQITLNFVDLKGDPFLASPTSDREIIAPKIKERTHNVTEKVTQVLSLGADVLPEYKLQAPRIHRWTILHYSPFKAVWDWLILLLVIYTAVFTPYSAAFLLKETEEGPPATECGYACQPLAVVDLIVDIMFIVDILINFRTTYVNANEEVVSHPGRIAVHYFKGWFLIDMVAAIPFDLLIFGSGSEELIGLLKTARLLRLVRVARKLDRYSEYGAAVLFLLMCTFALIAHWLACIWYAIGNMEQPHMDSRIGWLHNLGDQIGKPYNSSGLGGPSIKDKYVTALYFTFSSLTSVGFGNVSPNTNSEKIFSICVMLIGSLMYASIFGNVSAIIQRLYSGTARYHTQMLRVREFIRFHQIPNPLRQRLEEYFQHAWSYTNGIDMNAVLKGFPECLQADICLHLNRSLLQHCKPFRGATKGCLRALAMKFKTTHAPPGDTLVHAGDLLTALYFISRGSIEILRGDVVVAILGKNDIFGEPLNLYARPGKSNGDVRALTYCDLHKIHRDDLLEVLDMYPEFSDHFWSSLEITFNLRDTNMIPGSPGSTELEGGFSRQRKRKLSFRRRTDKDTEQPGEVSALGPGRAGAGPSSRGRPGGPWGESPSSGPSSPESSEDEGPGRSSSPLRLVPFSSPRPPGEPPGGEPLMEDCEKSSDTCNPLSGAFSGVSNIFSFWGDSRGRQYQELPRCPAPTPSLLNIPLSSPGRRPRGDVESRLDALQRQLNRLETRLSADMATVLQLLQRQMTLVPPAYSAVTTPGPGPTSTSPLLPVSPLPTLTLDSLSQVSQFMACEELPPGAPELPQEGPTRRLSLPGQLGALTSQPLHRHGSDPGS

SMILES	inhibition at 1 h, 10 µM (Aurora kinase B)	inhibition at 10 µM (CYP1A2)	inhibition at 10 µM (CYP2C9)	inhibition at 10 µM (CYP2C19)	inhibition at 10 µM (CYP2D6)	inhibition at 10 µM (CYP3A4)	logP [6]	EC50 [7]	EC50 (Trypanosoma cruzi [9])	EC50 (Leishmania infantum)	EC50 (Trypanosoma cruzi [3])	inhibition at 10 µM [1]	CC50 [2]	inhibition at 10 µM (Trypanosoma cruzi [3])	viability at 10 µM [4]	viability at 10 µM [5]	Activity (786-0)	inhibition at 10 µM (hERG (KCNH2))	selectivity ratio [8]	inhibition at 50 µM (Leishmania infantum)
COc1cccc(-c2oc3ccccc3c(=O)c2O)c1								2320 nM											4	
COc1ccc2c(=O)c(O)c(-c3cc(OC)c(OC)c(OC)c3)oc2c1								1170 nM											17	
COc1ccc2oc(-c3ccc(OC)c(OC)c3)c(O)c(=O)c2c1								2020 nM											5	
COc1ccc(-c2oc3ccc(OC)cc3c(=O)c2O)cc1								20100 nM											1	
COc1cccc(-c2oc3cc(OC)ccc3c(=O)c2O)c1								1140 nM											8	
COc1cccc(-c2oc3ccc(OC)cc3c(=O)c2O)c1								1430 nM											10	
COc1cccc(/C=C/C(=O)c2ccccc2O)c1	-6.6%	85.6%	17.1%	76.2%	-8.4%	-1.4%	3.94	1300 nM				100%	> 25000 nM	46%	105%	118%	6.2%	11.3%	≥ 19	11%
COc1ccc(-c2oc3cc(OC)ccc3c(=O)c2O)cc1								1100 nM											9	
COc1ccc2c(=O)c(O)c(-c3ccc(OC)c(OC)c3)oc2c1								2990 nM											8	
C=CC(C)(C)c1cc(/C=C/C(=O)c2ccc(O)cc2)c(OC)cc1O [LICOAGROCHACONE A]							4.74													
CCCCCCCCCCCCCCCCOP(=O)([O-])OCC[N+](C)(C)C [MILTEFOSINE]										2650 nM										
CC1CS(=O)(=O)CCN1/N=C/c1ccc([N+](=O)[O-])o1 (stereo not drawn) [NIFURTIMOX]											2200 nM									

The next lines start with results.

inhibition at 1 h, 10 µM (Aurora kinase B)	inhibition at 10 µM (CYP1A2)	inhibition at 10 µM (CYP2C9)	inhibition at 10 µM (CYP2C19)	inhibition at 10 µM (CYP2D6)	inhibition at 10 µM (CYP3A4)	logP [6]	EC50 [7]	EC50 (Trypanosoma cruzi [9])	EC50 (Leishmania infantum)	EC50 (Trypanosoma cruzi [3])	SMILES	inhibition at 10 µM [1]	CC50 [2]	inhibition at 10 µM (Trypanosoma cruzi [3])	viability at 10 µM [4]	viability at 10 µM [5]	Activity (786-0)	inhibition at 10 µM (hERG (KCNH2))	selectivity ratio [8]	inhibition at 50 µM (Leishmania infantum)
107%	39.6%	21.7%	34.2%	47.7%	5%	3.88					COc1ccc(/C=C/C(=O)c2ccc(OC)cc2O)cc1	18%	> 100000 nM	47%	102%	14.2%	14.2%	2.7%		
-10.6%	75.4%	47.4%	63.5%	58%	-8.3%	3.86	3400 nM	< 10000 nM			COc1cccc(/C=C/C(=O)c2ccc(OC)cc2O)c1	100%	> 25000 nM	74%	110%	63%	-2.9%	13.6%	≥ 7	21%
-10.4%	36.2%	10.7%	50%	92.7%	2.4%	3.53		< 10000 nM			COc1ccc(C(=O)/C=C/c2ccc(OC)c(OC)c2)c(O)c1	10%	> 100000 nM	48%	98.8%	128%	-5.8%	3.5%		10%
92.1%	52.8%	-25.6%	74.9%	17.1%	11.8%	3.51	3400 nM				COc1ccc(C(=O)/C=C/c2c(OC)cccc2OC)c(O)c1	98%	> 100000 nM	0%	48.2%	0.1%	0%	18.8%	≥ 29	
-15.1%	84.2%	-31.7%	69.6%	52.2%	14.3%	3.87	2100 nM				COc1cccc(/C=C/C(=O)c2cc(OC)ccc2O)c1	100%	> 25000 nM	28%	116%	87.5%	13.4%	17.6%	≥ 12	14%
-10.1%	60%	-26.9%	21.4%	93.7%	-2.7%	3.52					COc1ccc(O)c(C(=O)/C=C/c2ccc(OC)c(OC)c2)c1	15%	> 50000 nM	0%	116%	114%	-9.5%	15.9%		16%
107%	85.2%	25.8%	47.3%	79.6%	6.2%	3.87					COc1ccc(/C=C/C(=O)c2cc(OC)ccc2O)cc1	9%	> 100000 nM	9%	91.3%	15.8%	15.8%	42.1%		
104%	41.7%	36.9%	61.1%	11.7%	15.3%	3.52	2100 nM	< 10000 nM			COc1ccc(O)c(C(=O)/C=C/c2c(OC)cccc2OC)c1	86%	> 25000 nM	52%	103%	14.6%	14.6%	-7.1%	≥ 12	
